Broadly, the IC50 is the midpoint of a concentration-inhibition curve. Low readings indicate greater potency in that assay, high ones weaker potency in that assay.

Calls of active or inactive are those of the source. The rule behind the calls is not given here.

The values below come from ChEMBL document CHEMBL1153919, “Pyrano[2,3-e]isoindol-2-ones, new angelicin heteroanalogues” (Bioorg Med Chem Lett, 2009).

The subject of experiment [1] is LoVo. As to the kind of experiment: Phototoxicity against human LoVo cells exposed to irradiation with 2.5 J/cm'2 UVA light prior to 72 hrs drug exposure by MTT assay. The class given is functional, cell-based. The note with it: light or radiation study. In a few lines:
(§1)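 Phototoxicity panel: NCTC-2544 keratinocytes, LoVo adenocarcinoma, K562 and Jurkat leukemia cells. Cells with compound received UVA at 2.5 or 3.75 J/cm2. Cell growth was measured by MTT after 72 h of exposure. IC50 is the concentration inhibiting growth by 50%.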
Background: Tetrazolium assays rely on reduction of a dye to a coloured formazan, in cell work by metabolically active cells.

The subject of experiment [2] is Jurkat. The experiment is described as follows: Cytotoxicity against human Jurkat cells after 72 hrs by MTT assay. The class given is functional, cell-based.
Experiment [3] concerns LoVo. The experiment is described as follows: Phototoxicity against human LoVo cells exposed to irradiation with 3.75 J/cm'2 UVA light prior to 72 hrs drug exposure by MTT assay. Format: functional, cell-based. The note with it: light or radiation study. In short, it runs like this:
as §1

For experiment [4], the system named is K562. The experiment is described as follows: Phototoxicity against human K562 cells exposed to irradiation with 3.75 J/cm'2 UVA light prior to 72 hrs drug exposure by MTT assay. The class given is functional, cell-based. The note with it: K562, light or radiation study. In a few lines:
as §1

For experiment [5], the system named is Jurkat. As to the kind of experiment: Phototoxicity against human Jurkat cells exposed to irradiation with 2.5 J/cm'2 UVA light prior to 72 hrs drug exposure by MTT assay. The note with it: light or radiation study. Format: functional, cell-based. In a few lines:
as §1

A short description of experiment [6]: Cytotoxicity against human NCTC-2544 cells after 72 hrs by MTT assay. Format: cell-based. The note with it: NCTC-2544, 72 h.
For experiment [7], the system named is Jurkat. As to the kind of experiment: Cell cycle arrest in 2.5 J/cm'2 UVA light irradiated human Jurkat cells assessed as accumulation at S phase at 5 uM after 24 hrs by DNA cytometry. Format: functional. In short, it runs like this:
(§2)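 Jurkat (T-cell leukemia) cells were UVA-irradiated at 2.5 J/cm2 in the presence of 5 µM compound. DNA content was analysed by flow cytometry 24 h after irradiation. Controls were non-irradiated cells and cells irradiated without compound. A representative experiment is shown, repeated two times.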

Experiment [8] has as its system Jurkat. As to the kind of experiment: Induction of lipid peroxidation in 2.5 J/cm'2 UVA light irradiated human Jurkat cells at 5 uM by TBARS test. Format: functional, cell-based.
Experiment [9] has as its system K562. The experiment is described as follows: Cytotoxicity against human K562 cells after 72 hrs by MTT assay. The note with it: K562, 72 h. Format: functional, cell-based.
Experiment [10] in a line: Phototoxicity against human NCTC-2544 cells exposed to irradiation with 2.5 J/cm'2 UVA light prior to 72 hrs drug exposure by MTT assay. The class given is cell-based. The note with it: NCTC-2544, light or radiation study. In short, it runs like this: as §1
Experiment [11] has as its system Jurkat. As to the kind of experiment: Cell cycle arrest in 2.5 J/cm'2 UVA light irradiated human Jurkat cells assessed as accumulation at subG1 phase at 5 uM after 24 hrs by DNA cytometry. Format: functional. In a few lines: as §2
Experiment [12] concerns Jurkat. As to the kind of experiment: Phototoxicity against human Jurkat cells exposed to irradiation with 3.75 J/cm'2 UVA light prior to 72 hrs drug exposure by MTT assay. Format: functional, cell-based. The note with it: light or radiation study. In a few lines:
as §1

Experiment [13] is described as follows: Phototoxicity against human NCTC-2544 cells exposed to irradiation with 3.75 J/cm'2 UVA light prior to 72 hrs drug exposure by MTT assay. The class given is cell-based. The note with it: NCTC-2544, light or radiation study. In short, it runs like this: as §1
Experiment [14] deals with Jurkat. As to the kind of experiment: Induction of lipid peroxidation in 2.5 J/cm'2 UVA light irradiated human Jurkat cells at 10 uM by TBARS test. Format: functional, cell-based.
Experiment [15] has as its system Jurkat. As to the kind of experiment: Cell cycle arrest in 2.5 J/cm'2 UVA light irradiated human Jurkat cells assessed as accumulation at G1 phase at 5 uM after 24 hrs by DNA cytometry. Format: functional. In a few lines: as §2
In experiment [16] the test system is Jurkat. As to the kind of experiment: Induction of lipid peroxidation in 2.5 J/cm'2 UVA light irradiated human Jurkat cells at 20 uM by TBARS test. The class given is functional, cell-based.
The subject of experiment [17] is K562. As to the kind of experiment: Phototoxicity against human K562 cells exposed to irradiation with 2.5 J/cm'2 UVA light prior to 72 hrs drug exposure by MTT assay. The class given is functional, cell-based. The note with it: K562, light or radiation study. In short, it runs like this: as §1
Experiment [18] deals with LoVo. As to the kind of experiment: Cytotoxicity against human LoVo cells after 72 hrs by MTT assay. Format: functional, cell-based.
In experiment [19] the test system is Jurkat. The experiment is described as follows: Cell cycle arrest in 2.5 J/cm'2 UVA light irradiated human Jurkat cells assessed as accumulation at G2/M phase at 5 uM after 24 hrs by DNA cytometry. Format: functional. In a few lines:
as §2

For the compound `CCOC(=O)c1c2c(c(C)n1Cc1ccccc1)-c1oc(=O)c(C(=O)OC)cc1CC2`, the IC50 with LoVo [1] is 7.7 µM; in the experiment on Jurkat [2], greater than 20 µM; in the experiment on LoVo [3], 7.3 µM; in the experiment with K562 [4], 2.7 µM; in the experiment on Jurkat [5] it was 8.4 µM; in experiment [6], greater than 20 µM. For the same compound, the concentration for half-maximal inhibition (IC50) in the experiment with K562 [9] is greater than 20 µM; in [10] it was 14 µM; in the experiment on Jurkat [12], 3.7 µM; in [13], 10 µM; with K562 [17] it was 6.1 µM; with LoVo [18] it was greater than 20 µM. For the same compound, the Activity with Jurkat [7] was determined as 44.2%; in the experiment with Jurkat [11], 14.8%; in the experiment on Jurkat [15], 44.7%; in the experiment with Jurkat [19], 11.7%. For the same compound, the outcome in the experiment on Jurkat [8], in the experiment with Jurkat [14] and with Jurkat [16] was Active.
Consider `CCOC(=O)c1cc2c(oc1=O)-c1c(c(C(=O)OCC)n(Cc3ccccc3)c1C)CC2`, for which the IC50 in the experiment on LoVo [1] is 10.5 µM; in the experiment with Jurkat [2], greater than 20 µM; in the experiment with LoVo [3], 9.6 µM; in the experiment on K562 [4] it was 7.3 µM; with Jurkat [5] it was 8.2 µM; in experiment [6], greater than 20 µM. The half-inhibitory concentration (IC50) in the experiment on K562 [9] was greater than 20 µM; in experiment [10], 14.6 µM; with Jurkat [12], 7.2 µM; in experiment [13] it was 10.9 µM; in the experiment on K562 [17], 7.5 µM; in the experiment on LoVo [18], greater than 20 µM. The Activity is recorded as 37.6% in the experiment on Jurkat [7], 17.2% in the experiment on Jurkat [11], 44.7% in the experiment on Jurkat [15] and 17.7% in the experiment with Jurkat [19]. Besides, the outcome in the experiment on Jurkat [8], in the experiment on Jurkat [14] and with Jurkat [16] was Active.
